Screening results as filed in PubChem BioAssay.
The full list was thinned out, with hits kept by preference.
Lmaj promast = Leishmania major promastigote growth inhibition, primary screen | Leishmania major promastigotes, resazurin fluorescence viability | inhibition, % at 10 µM | actives 9% (n = 200,000) | AID 1063, 2008; in the data active means inhibition above about 50%;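 further: promastigotes grown with compound for 44 hours at 28 °C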
T cruzi inh = inhibitors of intracellular T. cruzi growth, primary screen, luminescence, NIH3T3 host cells; T. cruzi beta-gal in NIH3T3, 90 h; inhibition, % (no concentration beside the values); actives 1.4% (n = 300,000); AID 1885, 2009;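 active means mean inhibition across valid replicates above about 55%, limit read from the data; inconclusive means mean below that limit but half or more replicates reach it; inactive means mean below it, under half of replicates reach it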;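 further: signal also drops with host cell toxicity which is not excluded here; higher percent means less beta-gal luminescence so fewer parasites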
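System – NIH/3T3 host cells with β-galactosidase reporter T. cruzi · Doses – single 50 nL compound addition per well in DMSO · Reagent – 5000 T. cruzi trypomastigotes/well · Medium – Low-serum DMEM with 2% FBS · Timing – ≥90 h infection period, 3 h prior cell attachment · Evaluation – parasite load inhibition, % · Technique – GalScreen luminescence, 60 min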
Dynein transport = inhibitors of GR-EGFP nuclear translocation, primary screen, dynein cargo transport inhibitor project, imaging, high-content, 3617.4 mouse cells. test concentration mostly 20 µM; stimulated with dexamethasone, 1 µM; hits give low values. z-score, hits read low. actives 0.47% (n = 220,000). AID 1381, 2008;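 active means plate z-score of nuclear minus cytoplasmic receptor signal below a set negative limit, without overly bright fluorescence or cell loss, cut at about -3.5 in these data, passing the limit was not always enough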;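 further: z-score of nuclear minus cytoplasmic ring GR-EGFP intensity difference per well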
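medium = tetracycline-free induction medium containing charcoal-stripped FBS | also added = 1.0 µM final dexamethasone stimulus | schedule = 48 h induction, 1 h compound, 30 min dex at 37 °C | technique = fixed, Hoechst-stained cells imaged at 10x for EGFP | measure = GR-EGFP nuclear translocation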
CHOP UPR activ = activators of apoptotic CHOP UPR arm, primary screen, cell-based, CHO-CHOP luciferase reporter, luminescence, uHTS; UPR activation; percent of tunicamycin response over DMSO baseline; activation, % at 10 µM; actives 0.34% (n = 330,000); AID 449763, 2010;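 active means at 10 µM dose, activation of 40% or more, normalized to positive control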
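Material: CHO-CHOP cells, stable luciferase reporter of PERK-eIF2a-CHOP signalling; quantity: 500 reporter cells seeded per well; buffer or medium: F12 medium containing 10% fetal bovine serum; compound: one dose, 10 µM in 0.5% DMSO; incubation: 6 h compound treatment, 37 °C; measured by: Steady-Glo luciferase luminescence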
UPR XBP1 act = activators of adaptive XBP1 UPR arm, primary screen, cell-based, CHO-XBP1 luciferase reporter, luminescence, uHTS; IRE1-XBP1 UPR activation; percent of tunicamycin response, DMSO as zero; activation, % at 20 µM; actives 0.33% (n = 330,000);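 active means versus positive control, 20 µM dose yields 30% or more activation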
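incubation = overnight seeding at 37 °C, 6 h compound treatment at 37 °C | assay system = CHO-XBP1 cells stably carrying IRE1-XBP1-driven luciferase reporter | input = 1000 cells per well | detection = luciferase luminescence | dosing = single point, 20 µM final compound, 1% DMSO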
CHOP inh = inhibitors of CHOP promoter induction, primary screen, cell-based, unfolded protein response, luciferase reporter. CHO-K1 CHOP-promoter luciferase, tunicamycin-induced, 15-18 h. inhibition, % at 10 µM. actives 3.8% (n = 220,000). AID 2732, 2010;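 active means compounds that reduced the stress-induced luciferase reporter signal by more than about 70% of percent inhibition, limit read from the data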
Of the large screens only hits and unclear results are named; the others gave an inactive call.

COc1ccc2[nH]c3c(N4CC(C)OC(C)C4)ncnc3c2c1 (configuration not stated)	none
Cc1cc(Cl)c(OCCCCN2CCOCC2)c(Br)c1	Lmaj promast 98
CCN(CC)CCCOC(=O)C(c1ccccc1)c1ccccc1	Lmaj promast 86
CCn1c(SCC(=O)NCc2ccco2)nnc1-c1c[nH]c2ccccc12	none
CC(C)c1ccc(NC(=O)c2snc3ccc(Cl)cc23)cc1	CHOP inh 78.9
CCOC(=O)CC(NS(=O)(=O)Cc1ccccc1)c1ccc(C)cc1 (configuration not stated)	Lmaj promast 59
O=C(CCN1C(=O)/C(=C\c2ccccc2Cl)SC1=S)N1CCN(c2ccccc2)CC1	Lmaj promast 91
CCc1ccc(CNCc2cccnc2)cc1	Lmaj promast 90
COc1ccccc1/C=C/C=c1\sc2nc(=O)c(Cc3ccccc3)nn2c1=O	none (no result: Lmaj promast)
COCCNC(=O)c1cccc(OC2CCN(C(C)COc3ccccc3)CC2)c1 (configuration not stated)	none (no result: Lmaj promast, Dynein transport, CHOP inh)
COc1cc(/C=C2/NC(=O)NC2=O)cc(Br)c1OCc1cccc(C(=O)O)c1	none
CCCCOc1ccc(C(=O)NCC(=O)NC2CCN(Cc3ccccc3)CC2)cc1	none (no result: Lmaj promast, Dynein transport, CHOP inh)
CCC(C)(C)C1CCC2(CC1)NC(=O)N(CC(=O)NCCc1ccc(OC)c(OC)c1)C2=O (configuration not stated)	none (no result: Lmaj promast, T cruzi inh, Dynein transport, CHOP inh)
CN(C)S(=O)(=O)N1CCN(CC(O)COc2ccc(C(=O)c3ccccc3)cc2)CC1 (configuration not stated)	Lmaj promast 93.2
CN(C)CCOC(=O)NCC12CC3CC(CC(C3)C1)C2	none (no result: Lmaj promast)
CCN(CC(=O)NCc1cccs1)C(=O)c1ccc(NS(=O)(=O)c2ccc(F)cc2)cc1	none (no result: Lmaj promast, Dynein transport, CHOP inh)
CC(=O)Nc1ccc(NC(=O)C(C)OC(=O)c2ccccc2NS(=O)(=O)c2cccs2)cc1 (configuration not stated)	none (no result: Lmaj promast)
CCOc1ccc(NC(=O)CN(C)C(=O)c2ccc(C)o2)cc1OCC	none (no result: Lmaj promast, Dynein transport, CHOP inh)
CCN(C(=O)C(C)OC(=O)c1nn(-c2ccccc2C(F)(F)F)cc1O)c1ccccc1 (configuration not stated)	none (no result: Lmaj promast, T cruzi inh, Dynein transport, CHOP inh)
Cn1ccc(C(=O)NC(=S)N2CCSCC2)n1	none (no result: Lmaj promast)
CCCN1CCC(=NNc2ccc(S(=O)(=O)N(CC)CC)cc2[N+](=O)[O-])CC1	Lmaj promast 100
CC(C)CN(C(=O)COC(=O)c1ccc([N+](=O)[O-])s1)c1c(N)n(Cc2ccccc2)c(=O)[nH]c1=O	T cruzi inh 63 (no result: Lmaj promast, Dynein transport, CHOP inh)
Cc1ccc(C)c(NC(=O)c2ccccc2C(=O)c2ccccc2)c1	none
CC(C)(C)OC(=O)NCCc1nnc(SCc2ccccc2Cl)o1	none
CNC(=S)N(Cc1cc2cc(OC)c(OC)cc2[nH]c1=O)C1CCCC1	none
CSc1ccc(OC2CCCCC2NS(=O)(=O)c2ccc(Cl)cc2)cc1 (configuration not stated)	Lmaj promast 96
COCCN(C(=O)CSc1nnc(Nc2ccccc2F)s1)c1c(N)n(Cc2ccccc2)c(=O)[nH]c1=O	none
Cc1ccccc1Nc1nc(Nc2ccccc2C)nc(SC2=NCCS2)n1	none
Cc1ccc(N2CC(O)(c3cccs3)[N+]3=C2CCCC3)cc1 (configuration not stated)	none
COC(=O)c1sccc1NC(=S)N1CCN(c2cc(C)ccc2C)CC1	Lmaj promast 82
CCS(=O)(=O)c1ccc2oc(Nc3ccc(OC)cc3)nc2c1	none
CN(CCNC(=O)c1cc2c(=O)n(C)c3ccccc3c2n1C)Cc1ccccc1	Lmaj promast 69
O=C(OCC(=O)N1CCc2ccccc21)[C@@H]1CC(O)CN1S(=O)(=O)c1ccc(Cl)cc1 (some centres not stated)	none (no result: Lmaj promast, T cruzi inh, Dynein transport, CHOP inh)
CCOC(=O)c1oc2c(CN3CCCCC3C)c(O)ccc2c(=O)c1-c1ccc(OC)c(OC)c1 (configuration not stated)	none
CCCCNCC#CCOc1cc(C)ccc1C(C)C	Lmaj promast 95
c1cc(CNC23CC4CC(CC(C4)C2)C3)ccn1	Lmaj promast 84
OCCC1CN(Cc2nc(-c3ccccc3)cs2)CCN1C1CCCC1 (configuration not stated)	Lmaj promast 84.4
COc1ccc(C2(CNC(=O)c3cccc([N+](=O)[O-])c3)CCCCC2)cc1OC	none
COc1cccc(-n2c(SCC(=O)Nc3nc4ccccc4s3)nc3ccccc3c2=O)c1	none (no result: Lmaj promast)
O=S(=O)(Cc1ccccc1)N1CCNCC1	none (no result: Lmaj promast, Dynein transport, CHOP inh)
Cc1cccc(-n2ncc3c(NCc4cccs4)ncnc32)c1	Lmaj promast 97
Cc1cccc(C(=O)OCN2C(=O)c3ccccc3C2=O)c1[N+](=O)[O-]	none (no result: Lmaj promast, Dynein transport, CHOP inh)
Cc1ccc(CO/N=C/c2c(O)cc(C)oc2=O)cc1	none
Clc1ccc(-c2onc3c2CCCC3)cc1	CHOP inh 77.7
CCCC(O)(c1ccc(Cl)cc1)C(CN1CCOCC1)c1ccccc1 (configuration not stated)	Lmaj promast 73.2, CHOP inh 90.0
Oc1c(Br)cc(Br)cc1/C=N/c1nc2c(s1)CCCC2	CHOP inh 85.6
CN[C@@H](C)C(=O)NC[C@H]1O[C@@H](n2cnc3c(N)ncnc32)[C@H](O)[C@@H]1O	none (no result: Lmaj promast, T cruzi inh, Dynein transport, CHOP inh)
CCCCCc1c(C)nc(Nc2ccc(F)cc2)[nH]c1=O	CHOP inh 82
CCCn1nnnc1NCc1ccccc1Cl	none (no result: Lmaj promast, Dynein transport, CHOP inh)
O=C(NCCC1=CCCCC1)c1cccc2c1C(=O)N(C1CCCCC1)C2	CHOP inh 85
C(=N\Nc1ccccc1)/c1ccc(N2CCOCC2)cc1	none
CCCCCCCCNC(=S)NCCN1CCCCC1	Lmaj promast 97 (no result: CHOP UPR activ, UPR XBP1 act)
C=CCOc1ccccc1CNCc1ccc(F)cc1	Lmaj promast 57
O=C(CN1CCN(c2ccccc2)CC1)Nc1cccc(C(F)(F)F)c1	CHOP inh 79
O=C(CN1CCN(c2ccc(F)cc2)CC1)N1CCC(Cc2ccccc2)CC1	Lmaj promast 88
